Experimental data: ChEMBL document CHEMBL4725498, “Synthesis and Biological Evaluations of Electrophilic Steroids Inspired by the Taccalonolides” (ACS Med Chem Lett, 2020)
The source made the active and inactive calls. The calls are words filed in the database; no cut-off is given here.

Columns and labels:
HeLa [1] = test: Cytotoxicity against human HeLa cells assessed as reduction in cell viability measured after 48 hrs by sulforhodamine B assay; format: functional; settings: read-out: LC50 (the source's name)
Outline: (§1)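 HeLa cells exposed to compound for 48 h, then growth measured by sulforhodamine B (SRB) staining. GI50 (50% growth inhibition), TGI (total growth inhibition) and LC50 (50% cytotoxicity) were read from concentration–response data. Values are average ± SEM, n = 3–5.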

HeLa [2] = test: Antiproliferative activity against human HeLa cells assessed as growth inhibition measured after 48 hrs by sulforhodamine B assay; format: functional; outline: as §1
HCC1937 = test: Cytotoxicity against human HCC1937 cells assessed as reduction in cell viability measured after 48 hrs by sulforhodamine B assay; format: functional; settings: read-out: LC50 (the source's name)
Outline: (§2)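 Breast lines were tested in a 48 h SRB assay: four molecularly diverse triple-negative lines plus nontumorigenic MCF 10A, with MCF 10A tested up to 50 μM. LC50 values came from concentration–response curves. Complete cytotoxicity was taken as the concentration giving full cell kill after 48 h incubation.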

MDA-MB-231 = test: Cytotoxicity against human MDA-MB-231 cells assessed as reduction in cell viability measured after 48 hrs by sulforhodamine B assay; format: functional; outline: as §2
BT-549 [3] = test: Cytotoxicity against human BT-549 cells assessed as reduction in cell viability measured after 48 hrs by sulforhodamine B assay; format: functional; settings: read-out: LC50 (the source's name); outline: as §2
Sus scrofa [4] = organism: Sus scrofa; test: Inhibition of porcine brain tubulin polymerization assessed as reduction in rate and extent of tubulin polymerization at 20 uM by turbidimetric assay
Outline: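 Purified porcine brain tubulin (20 μM) was incubated with 20 μM compound or DMSO vehicle. Polymerization was monitored turbidimetrically after shift to 37 °C.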

MDA-MB-453 = test: Cytotoxicity against human MDA-MB-453 cells assessed as reduction in cell viability measured after 48 hrs by sulforhodamine B assay; format: functional; outline: as §2
MCF-10A = test: Cytotoxicity against human MCF10A cells assessed as reduction in cell viability measured after 48 hrs by sulforhodamine B assay; format: cell-based; outline: as §2
[5] = Selectivity index, ratio of LC50 for human HeLa cells to LC50 for human HCC1937 cells measured after 48 hrs by sulforhodamine B assay; format: functional
SK-OV-3 [6] = test: Antiproliferative activity against human SKOV3 cells assessed as reduction in cell growth at 0.01 to 10 uM incubated for 48 hrs by SRB assay; format: functional, cell-based; settings: dose microM 0.01-10, time 48.0 hrs
SK-OV-3 [7] = test: Antiproliferative activity against human SKOV3-M6/6 cells assessed as reduction in cell growth at 0.01 to 10 uM incubated for 48 hrs by SRB assay; format: functional, cell-based; settings: dose microM 0.01-10, time 48.0 hrs
OVCAR-5 = test: Antiproliferative activity against human OVCAR-5 cells assessed as reduction in cell growth at 0.01 to 10 uM incubated for 48 hrs by SRB assay; format: functional, cell-based; settings: dose microM 0.01-10, time 48.0 hrs
ES2 = test: Antiproliferative activity against human ES-2 cells assessed as reduction in cell growth at 0.01 to 10 uM incubated for 48 hrs by SRB assay; format: functional, cell-based; settings: dose microM 0.01-10, time 48.0 hrs
HeLa [8] = test: Inhibition of colony formation in human HeLa cells at 1.4 uM treated for 8 hrs followed by compound washout and measured after 11 days by crystal violet staining based assay; format: functional
Outline: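 HeLa cells were treated for 8 h with 1.4 μM compound or EtOH vehicle, then the drug was washed out. Colonies were scored 11 days after removal. Groups were compared with vehicle by 1-way ANOVA with Dunnett's post hoc test.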

[9] = Selectivity ratio of antiproliferative activity against human SKOV3-M6/6 cells transfected with MDR1 to antiproliferative activity against human SKOV3 cells measured after 48 hrs by sulforhodamine B assay; format: functional
HeLa [10] = test: Antiproliferative activity against human HeLa cells assessed as reduction in cell viability incubated for 8 hrs by sulforhodamine B assay; format: functional; settings: read-out: LC50 (the source's name)
HeLa [11] = test: Antiproliferative activity against human HeLa cells assessed as reduction in cell growth incubated for 8 hrs by trypan blue exclusion assay; format: functional, cell-based
Outline: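 HeLa viability was followed during the first 8 h of treatment by trypan blue exclusion.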

Tubulin (Homo sapiens) [12] = biological target: T1, Tubulin (Homo sapiens) (UniProt P68371+Q9H4B7+P0DPH7+P68366+Q13509+Q71U36+P04350+Q3ZCM7+P07437+P68363+Q9BQE3+Q6PEY2+Q13885+Q9BVA1+Q9BUF5); test: Induction of microtubule destabilization in human BT-549 cells assessed as loss of microtubule network at 100 nM incubated for 6 hrs by indirect immunofluorescence assay; format: cell-based
Outline: (§3)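 BT-549 cells were treated for 6 h with compound or DMSO vehicle. Microtubules were then visualised by immunofluorescence with a β-tubulin antibody, scoring microtubule loss or bundling.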

Sus scrofa [13] = organism: Sus scrofa; test: Inhibition of porcine brain tubulin polymerization assessed as reduction in rate and extent of tubulin polymerization at 5 to 10 uM by turbidimetric assay; settings: dose microM 5-10
Outline: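 Purified porcine brain tubulin (20 μM) was incubated with a range of compound concentrations. Polymerization was monitored turbidimetrically after shift to 37 °C.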

BT-549 [14] = test: Cytotoxicity against human BT-549 cells assessed as concentration required for complete reduction in cell viability incubated for 48 hrs by sulforhodamine B assay; format: functional; outline: as §2
Tubulin (Homo sapiens) [15] = biological target: T1, Tubulin (Homo sapiens); test: Induction of microtubule stabilization in human BT-549 cells assessed as bundling of microtubule network at 1 microM incubated for 6 hrs by indirect immunofluorescence assay; format: cell-based; outline: as §3

In the case of `C[C@]12C[C@H]3O[C@H]3C[C@@H]1CC[C@H]1[C@@H]3[C@@H]4O[C@@H]4C(=O)[C@@]3(C)CC[C@@H]12`, the CC50 (HeLa [1]) is reported as 1.09 µM, the GI50 (HeLa [2]) is reported as 0.52 µM and the TGI (HeLa [2]) is reported as 0.74 µM. It also gave a CC50 (HCC1937) of 0.47 µM, an LC50 (concentration killing 50% of cells) (MDA-MB-231) of 2.5 µM and a CC50 (BT-549 [3]) of 1.07 µM. For the same compound, the inhibition (Sus scrofa [4]) was “inactive”, the LC50 (concentration killing 50% of cells) (MDA-MB-453) was 0.74 µM and the LC50 (MCF-10A) was greater than 50 µM. For the same compound, the RatioLC50 [5] was 2, the Activity (SK-OV-3 [6]) was “Active” and the Activity (SK-OV-3 [7]) was “Active”. The Activity (OVCAR-5) was “Active”, the Activity (ES2) was “Active” and the inhibition at 1.4 µM (HeLa [8]) was 100%. For the same compound, the Ratio [9] was 5, the CC50 (HeLa [10]) was 1.4 µM and the Activity (HeLa [11]) was “inactive”.
Compound `C[C@]12CC=CC[C@@H]1CC[C@@H]1[C@@H]2CC[C@]2(C)C(=O)C=C[C@@H]12` has a CC50 (HeLa [1]) of 1.07 µM, a GI50 (HeLa [2]) of 0.47 µM and a TGI (HeLa [2]) of 0.72 µM. The CC50 (HCC1937) was 1.39 µM, the CC50 (MDA-MB-231; read-out: LC50 (the source's name)) was 1.92 µM and the CC50 (BT-549 [3]) was 0.61 µM. For the same compound, the inhibition (Sus scrofa [4]) was “Active”, the Activity (Tubulin (Homo sapiens) [12]) was “inactive” and the inhibition (Sus scrofa [13]) was “Dose-dependent effect”. The CC100 (BT-549 [14]) was 1 µM and the Activity (Tubulin (Homo sapiens) [15]) was “inactive”.
